Rows were chosen to be rich in hits. Some 4.5% of all compounds tested hit in one or more screens of this group.
TAAR1 ag – agonists of human TAAR1. Q96RJ0. CHO RD-HGA16 TAAR1, Fluo-8 calcium fluorescence; vehicle wells 0%, saturating PEA agonist 100%. activation, % at 3 µM. actives 0.99% (n = 360,000). AID 624467;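 active = activation above the mean activation of all test compounds in the run plus 3 SD, cut at about 38% in these data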
Target sequence (Q96RJ0 whole entry, looked up): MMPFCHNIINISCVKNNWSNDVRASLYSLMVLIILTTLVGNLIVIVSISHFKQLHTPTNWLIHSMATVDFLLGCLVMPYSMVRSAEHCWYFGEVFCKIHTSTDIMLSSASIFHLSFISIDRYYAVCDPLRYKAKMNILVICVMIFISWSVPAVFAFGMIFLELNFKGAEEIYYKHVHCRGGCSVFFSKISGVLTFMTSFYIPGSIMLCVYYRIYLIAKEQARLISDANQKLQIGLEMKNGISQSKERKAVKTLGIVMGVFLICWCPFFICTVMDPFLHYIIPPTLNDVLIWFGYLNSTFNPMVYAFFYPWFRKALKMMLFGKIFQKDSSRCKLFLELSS
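Benchmarks: low control DMSO, high control PEA (EC100); System: CHO RD-HGA16 cells carrying human TAAR1 plus Gα16; Detection: Fluo-8 fluorescence, 5 s baseline then 140 s kinetic read; Schedule: 17-24 h plating, Fluo-8 75 min 37 °C, 30 min RT; Read-out basis: % activation from peak over basal fluorescence ratio, DMSO-to-PEA scaled.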
TAAR1 antagonist – human TAAR1 antagonism. inhibition, % at 3 µM. Q96RJ0. actives 1.5% (n = 360,000). CHO RD-HGA16 TAAR1, Fluo-8 calcium fluorescence, antagonist;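 active = inhibition above a per-plate cutoff, the mean inhibition of test compounds on that plate plus 3 SD, cut at about 49% in these data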
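Test system: hTAAR1-expressing CHO RD-HGA16 cells, Gα16-coupled; Probe or stimulus: EC80 β-phenethylamine stimulus; Compound dosing: single nominal final test compound concentration of 3 µM; Timing: 140 s kinetic read after compound, 140 s after agonist; Signal: Fluo-8 calcium-sensitive fluorescence; Measure: % inhibition of agonist calcium response; Controls: DMSO and EC80 PEA controls.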
CHO parental Ca – counter-screen: ATP calcium response change in parental CHO cells | AID 463079 | parental CHO-K1, ATP-induced calcium, Fluo-8 fluorescence | inhibition, % at 5.6 µM | actives 0.63% (n = 330,000);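 active = inhibition above that plate's mean sample inhibition plus 3 SD, cut at about 26% in these data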
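Test system: untransfected parental CHO cell line. Compound: one dose, 5.6 µM nominal. Detection: intracellular calcium via Fluo-8 no-wash fluorescent dye. Measure: % inhibition. Benchmarks: ATP-challenged DMSO wells low, unchallenged DMSO wells high.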
OX1R antag-1 – OX1R (human) antagonism; O43613; OX1R-expressing cells, FRET antagonist read-out; inhibition, % at 6.6 µM; actives 1.8% (n = 330,000); AID 485270; in the data active = inhibition mostly above about 38%, no sharp cut-off; inactive = mostly below about 40%
GPR7 antagonist – antagonists of human GPR7 (neuropeptides B/W receptor 1); P48145; GPR7-expressing cells, fluorescence antagonist assay; inhibition, % at 4.4 µM; actives 1.1% (n = 290,000); in the data active = inhibition above about 16%, passing the limit was not always enough;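 note: cells stimulated with the agonist NPW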
Target sequence (P48145 whole entry, looked up): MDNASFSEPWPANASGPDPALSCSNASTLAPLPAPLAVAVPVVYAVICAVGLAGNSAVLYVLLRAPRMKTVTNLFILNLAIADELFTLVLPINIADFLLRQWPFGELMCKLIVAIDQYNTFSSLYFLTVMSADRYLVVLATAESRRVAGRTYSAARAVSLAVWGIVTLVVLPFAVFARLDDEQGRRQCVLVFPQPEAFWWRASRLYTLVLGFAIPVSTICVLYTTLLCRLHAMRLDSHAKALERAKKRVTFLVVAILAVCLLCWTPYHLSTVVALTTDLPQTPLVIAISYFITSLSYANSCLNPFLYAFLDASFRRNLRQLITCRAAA
OX1R antag-2 – human HCRTR1 antagonism; O43613; CHO/OX1R cells, Fluo-8 calcium fluorescence, orexin A; inhibition, % at 5 µM; actives 0.43% (n = 330,000); AID 434989;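 active = inhibition above its plate's threshold, mean inhibition of all tested compounds on the plate plus 3 SD, cut at about 37% in these data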
TAAR1 ag conf – confirmation of human TAAR1 agonists | shares compounds with TAAR1 ag | CHO RD-HGA16 TAAR1, Fluo-8 calcium fluorescence; scaled: DMSO 0%, maximal phenethylamine 100% | activation, % at 3 µM | actives 82% (n = 2,400) | AID 651783;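 active = activation above a cutoff set at the run's mean compound activation plus 3 SD, cut at about 39% in these data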
Ga16 ag counter – nonselective agonism, TAAR1 counter-screen; shares compounds with TAAR1 ag; actives 50% (n = 2,400); AID 651787; CHO-Ga16 parental, Fluo-8 calcium fluorescence; normalized to maximal ATP response, DMSO zero; activation, % at 3 µM;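 active = activation above the run cutoff, the mean activation over all tested wells plus 3 SD, cut at about 12% in these data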
TAAR1 desensitize – TAAR1 response desensitization, agonist counter-screen | inhibition, % at 3 µM | CHO RD-HGA16 hTAAR1, Fluo-8 calcium, beta-PEA response inhibition | actives 46% (n = 2,400) | AID 651951 | shares compounds with TAAR1 ag;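 active = inhibition above the run cutoff, the mean inhibition of all test compounds plus 3 SD, cut at about 49% in these data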;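 note: beta-PEA stimulus applied at its EC80; loss of beta-PEA calcium signal after compound pretreatment read as receptor desensitization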
Ga16 antag count – nonselective Ga16 antagonism, counter-screen; shares compounds with TAAR1 ag; CHO-Ga16 ATP-induced calcium, Fluo-8 fluorescence; inhibition, % at 3 µM; actives 39% (n = 2,400);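 active = inhibition above the plate's mean compound inhibition plus 3 SD, computed per plate, cut at about 22% in these data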
Each line names hits and unclear results; the compound was inactive in the other large screens (follow-up assays come after a bar, where shown).

O=C(O)/C=C/C(=O)NCCCc1ccccc1	TAAR1 ag 74 | TAAR1 ag conf 103 | Ga16 ag counter inactive | TAAR1 desensitize 78 | Ga16 antag count inactive
Cc1cc(C)c2c(c1)/C(=N/NC(=O)c1cc(C)oc1C)CCC2	TAAR1 ag 82 | TAAR1 ag conf inactive | Ga16 ag counter inactive | TAAR1 desensitize inactive | Ga16 antag count inactive
CC(NC(=O)COC(=O)CCN1C(=O)C2CC=CCC2C1=O)c1ccc(Br)cc1 (stereo not drawn)	none (no result: GPR7 antagonist)
Cc1cc(C)c(CN2CCN(C(=O)Cn3cnc4c(OCc5ccccc5)ncnc43)CC2)c(C)c1	none (no result: GPR7 antagonist)
Cc1ccc(/C=C/C(=O)c2ccc([N+](=O)[O-])o2)cc1	none (no result: GPR7 antagonist)
COc1ccc2c(Cl)c(C(=O)N/N=C/c3ccncc3)sc2c1	TAAR1 ag 72, TAAR1 antagonist 49 | TAAR1 ag conf inactive | Ga16 ag counter inactive | TAAR1 desensitize inactive | Ga16 antag count inactive
CCc1ccccc1NC(=O)CN(C)Cc1c(O)ccc2ccccc12	none
CN(C)CCCN(C(=O)c1ccc(S(=O)(=O)N2CCc3ccccc32)cc1)c1nc2ccc(F)cc2s1	TAAR1 ag 51 | TAAR1 ag conf 66 | Ga16 ag counter 36 | TAAR1 desensitize 57 | Ga16 antag count 41
N#Cc1ccsc1NC(=O)COC(=O)C1=NNC(=O)CC1	none (no result: GPR7 antagonist)
Cc1c(Br)c([N+](=O)[O-])nn1CC(=O)N1CCc2ccccc2C1	TAAR1 ag 62.9 | TAAR1 ag conf 59.9 | Ga16 ag counter inactive | TAAR1 desensitize inactive | Ga16 antag count inactive
CN(C)CCNC(=O)c1c(NC(=O)c2ccccc2)sc2c1CCCC2	none
CCc1ccc(NC(=O)C2CCN(c3ncnc4c3nc3n4CCCCC3)CC2)cc1	none
O=C(Cc1n[nH]c(=O)[nH]c1=O)N/N=C/c1cccc(O)c1	TAAR1 ag 60.0 | TAAR1 ag conf 59.7 | Ga16 ag counter inactive | TAAR1 desensitize inactive | Ga16 antag count inactive
Brc1ccc2ncnc(Nc3cccc4ccccc34)c2c1	TAAR1 ag 53 | TAAR1 ag conf inactive | Ga16 ag counter 30 | TAAR1 desensitize inactive | Ga16 antag count inactive
Nc1sc2c(c1C(=O)NCCc1ccccc1)CCCC2	TAAR1 ag 76, TAAR1 antagonist 64 (no result: CHO parental Ca, OX1R antag-1, GPR7 antagonist, OX1R antag-2) | TAAR1 ag conf 90 | Ga16 ag counter inactive | TAAR1 desensitize 79 | Ga16 antag count inactive
Cc1cccc(N(C)S(=O)(=O)c2cccc3nsnc23)c1	none
CCOC(=O)Cn1nc(C)c(NC(=O)COc2ccc([N+](=O)[O-])c(C)c2)c1C	none
COC(=O)[C@]12C[C@H](CC(=O)N3CCSCC3)C(=O)N(Cc3ccc4c(c3)OCO4)C1=C[C@H](COCc1ccccc1)O[C@@H]2C	none (no result: CHO parental Ca, OX1R antag-1, GPR7 antagonist, OX1R antag-2)
O=C(NCC(c1ccco1)N1CCc2ccccc2C1)c1ccc(Cl)cc1 (stereo not drawn)	TAAR1 ag 74 (no result: GPR7 antagonist) | TAAR1 ag conf 38 | Ga16 ag counter inactive | TAAR1 desensitize inactive | Ga16 antag count inactive
CCCC(O)(c1ccc(CC)cc1)C(CN1CCOCC1)c1ccccc1 (stereo not drawn)	none (no result: CHO parental Ca, OX1R antag-1, OX1R antag-2)
CCCc1nc2c(C)cc(Br)cn2c1Cc1ccccc1OC	none (no result: CHO parental Ca, OX1R antag-1, GPR7 antagonist, OX1R antag-2)
CN1CCN(c2ccc(NC(=O)CSc3ccccc3)cc2F)CC1	TAAR1 ag 57 | TAAR1 ag conf 71 | Ga16 ag counter inactive | TAAR1 desensitize inactive | Ga16 antag count inactive
O=C(CNC(=O)c1ccccc1C(=O)O)c1ccccc1	TAAR1 ag 70.9 | TAAR1 ag conf 77.5 | Ga16 ag counter inactive | TAAR1 desensitize inactive | Ga16 antag count inactive
NC(Cc1ccc(F)cc1)c1csc(Nc2nccc(C(F)(F)F)n2)n1 (stereo not drawn)	TAAR1 ag 72 (no result: CHO parental Ca, OX1R antag-1, GPR7 antagonist, OX1R antag-2) | TAAR1 ag conf 86 | Ga16 ag counter 54 | TAAR1 desensitize 56 | Ga16 antag count 55
O=C(N[C@H](Cc1ccccc1)C(=O)N1CCN(CC(=O)N2CCCC2)CC1)[C@H]1O[C@@H](n2ccc(=O)[nH]c2=O)[C@H](O)[C@@H]1O	none (no result: CHO parental Ca, OX1R antag-1, GPR7 antagonist, OX1R antag-2)
COc1cccc(-c2noc(CCC(=O)NCCc3ccccc3)n2)c1	TAAR1 ag 47 | TAAR1 ag conf 67 | Ga16 ag counter inactive | TAAR1 desensitize inactive | Ga16 antag count inactive
CC(C)(C)CC(=O)Nc1ccc(Nc2ccccc2)cc1	none
COc1cc(C(=O)NNC(=S)NC(=O)c2ccccc2C)cc(OC)c1OC	TAAR1 ag 63 | TAAR1 ag conf inactive | Ga16 ag counter 44 | TAAR1 desensitize inactive | Ga16 antag count inactive
COc1ccc(OC(=O)NCCc2ccccc2)cc1	TAAR1 ag 57 | TAAR1 ag conf 84 | Ga16 ag counter inactive | TAAR1 desensitize 73 | Ga16 antag count inactive
c1ccc(COc2ccc(OCCCNC3CCCC3)cc2)cc1	TAAR1 ag 53 | TAAR1 ag conf 79 | Ga16 ag counter 24 | TAAR1 desensitize 49 | Ga16 antag count inactive
O=C(O)C1C2CCC(C2)C1C(=O)NCCc1ccccc1 (stereo not drawn)	none (no result: TAAR1 ag, TAAR1 antagonist) | Ga16 ag counter inactive | Ga16 antag count inactive
CC(C)CN(C(=O)COC(=O)CCN1C(=O)c2ccccc2C1=O)C1CCS(=O)(=O)C1 (stereo not drawn)	none
O=C(N=Nc1c(O)n(C2OC(=O)c3ccccc32)c2ccccc12)c1ccc(O)cc1 (stereo not drawn)	TAAR1 ag 71.0 | TAAR1 ag conf inactive | Ga16 ag counter inactive | TAAR1 desensitize inactive | Ga16 antag count inactive
COC(=O)c1nn(-c2ccc(OC)cc2)c(=O)cc1NN	none
CC(C)C[C@H]1CN(CCCC[C@H]2CNC(=O)C(=O)N2CCc2ccccc2)C(=O)C(=O)N1Cc1ccccc1	none (no result: CHO parental Ca, OX1R antag-1, GPR7 antagonist, OX1R antag-2)
O=C(O)c1ccccc1C(=O)NCC(O)c1ccccc1 (stereo not drawn)	TAAR1 ag 71.6 | TAAR1 ag conf 95.9 | Ga16 ag counter inactive | TAAR1 desensitize 62.4 | Ga16 antag count inactive
O[C@@H](c1cc(C(F)(F)F)nc2c(C(F)(F)F)cccc12)[C@H]1CCCCN1	TAAR1 ag 45 (no result: GPR7 antagonist) | TAAR1 ag conf 51 | Ga16 ag counter 24 | TAAR1 desensitize inactive | Ga16 antag count 37
Cc1cccc(C)c1NC(=O)CSc1ncnc2[nH]ncc12	none (no result: GPR7 antagonist)
O=C(COc1ccc(F)cc1Br)N1CCc2ccccc21	TAAR1 ag 75.9, TAAR1 antagonist 82.8 | TAAR1 ag conf inactive | Ga16 ag counter inactive | TAAR1 desensitize inactive | Ga16 antag count inactive
CCCCCCC12C(=Cc3cc(C)ccc31)c1ccccc1C(CC(=O)NCc1ccccc1)N2C(=O)OC (stereo not drawn)	none (no result: CHO parental Ca, OX1R antag-1, GPR7 antagonist, OX1R antag-2)
CS(=O)(=O)Nc1ccc(C(=O)NCc2ccccn2)cc1	none

Screening data: PubChem, The Scripps Research Institute Molecular Screening Center
